This is an account of results in ChEMBL document CHEMBL4673268, “The optimization of a novel selective antagonist for human M muscarinic acetylcholine receptor” (Bioorg Med Chem Lett, 2020).

Assay [1] deals with T1, Muscarinic acetylcholine receptor M2 (Homo sapiens, UniProt P08172).
T1 sequence (P08172 whole entry): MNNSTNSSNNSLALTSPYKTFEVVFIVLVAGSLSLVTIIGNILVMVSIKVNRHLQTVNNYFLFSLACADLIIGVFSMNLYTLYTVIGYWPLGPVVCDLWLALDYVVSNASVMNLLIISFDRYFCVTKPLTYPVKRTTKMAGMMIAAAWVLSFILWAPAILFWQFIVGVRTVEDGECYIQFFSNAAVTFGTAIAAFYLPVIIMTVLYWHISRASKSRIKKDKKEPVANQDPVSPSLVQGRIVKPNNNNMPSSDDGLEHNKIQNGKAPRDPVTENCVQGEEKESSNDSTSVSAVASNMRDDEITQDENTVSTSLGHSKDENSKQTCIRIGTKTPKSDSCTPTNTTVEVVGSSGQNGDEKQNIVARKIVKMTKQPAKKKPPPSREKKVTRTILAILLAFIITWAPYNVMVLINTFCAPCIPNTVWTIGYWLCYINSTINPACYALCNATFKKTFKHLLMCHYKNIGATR
Put plainly: Antagonist activity at human muscarinic M2 receptor expressed in CHO cells co-expressing Galpha15 assessed as inhibition of acetylcholine-induced calcium mobilization relative to acetylcholine. Format: functional, cell-based.

Assay [2] has as its target T1, Muscarinic acetylcholine receptor M2. Put plainly: Displacement of [3H]-NMS from muscarinic M2 receptor (unknown origin) expressed in CHO-K1 cell membranes assessed as inhibition constant by radioligand competition analysis. Further details: species or system Cell membrane.
Assay [3] addresses T2, Muscarinic acetylcholine receptor M4 (Homo sapiens, UniProt P08173).
T2 sequence (P08173 whole entry): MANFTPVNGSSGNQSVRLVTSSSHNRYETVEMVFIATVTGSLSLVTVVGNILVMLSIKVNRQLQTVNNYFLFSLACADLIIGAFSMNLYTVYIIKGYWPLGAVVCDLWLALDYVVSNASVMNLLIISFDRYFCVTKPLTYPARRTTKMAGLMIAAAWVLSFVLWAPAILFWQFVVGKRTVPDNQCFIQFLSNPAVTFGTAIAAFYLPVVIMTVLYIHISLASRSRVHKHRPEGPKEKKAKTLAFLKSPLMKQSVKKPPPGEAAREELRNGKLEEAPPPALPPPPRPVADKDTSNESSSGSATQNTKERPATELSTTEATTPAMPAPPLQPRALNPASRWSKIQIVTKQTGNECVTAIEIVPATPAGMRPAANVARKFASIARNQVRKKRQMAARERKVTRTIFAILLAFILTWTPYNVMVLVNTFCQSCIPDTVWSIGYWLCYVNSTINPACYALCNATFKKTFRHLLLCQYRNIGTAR
Put plainly: Displacement of [3H]-NMS from muscarinic M4 receptor (unknown origin) expressed in CHO-K1 cell membranes assessed as inhibition constant by radioligand competition analysis. Further details: species or system Cell membrane. A digest of the protocol: (§1)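 Inhibition constants came from radioligand competition binding. Acetylcholine and atropine were included as positive controls for competitive binding. Values are given as mean ± SEM.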

Assay [4] concerns the target T3, Muscarinic acetylcholine receptor M2 (Homo sapiens) (UniProt P08172).
T3 sequence (whole entry): T1 sequence (P08172 whole entry)
Put plainly: Antagonist activity at muscarinic M2 receptor (unknown origin) at 100 uM by acetylcholine titration assay. The conditions noted are these: filed as antagonist. In short, it runs like this:
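Acetylcholine titration curves were run in a radioligand binding format, without and with test ligand at 100 μM. A rightward shift of the ACh curve was taken to indicate negative allosteric modulation, and no shift to indicate orthosteric antagonism.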

The target in assay [5] is Muscarinic acetylcholine receptor M3 (Homo sapiens, UniProt P20309). Put plainly: Displacement of [3H]-NMS from muscarinic M3 receptor (unknown origin) expressed in CHO-K1 cell membranes assessed as inhibition constant by radioligand competition analysis. Also noted: species or system Cell membrane. A digest of the protocol:
as §1

For assay [6], the target named is T4, Muscarinic acetylcholine receptor M1 (Homo sapiens, UniProt P11229).
T4 sequence (P11229 whole entry): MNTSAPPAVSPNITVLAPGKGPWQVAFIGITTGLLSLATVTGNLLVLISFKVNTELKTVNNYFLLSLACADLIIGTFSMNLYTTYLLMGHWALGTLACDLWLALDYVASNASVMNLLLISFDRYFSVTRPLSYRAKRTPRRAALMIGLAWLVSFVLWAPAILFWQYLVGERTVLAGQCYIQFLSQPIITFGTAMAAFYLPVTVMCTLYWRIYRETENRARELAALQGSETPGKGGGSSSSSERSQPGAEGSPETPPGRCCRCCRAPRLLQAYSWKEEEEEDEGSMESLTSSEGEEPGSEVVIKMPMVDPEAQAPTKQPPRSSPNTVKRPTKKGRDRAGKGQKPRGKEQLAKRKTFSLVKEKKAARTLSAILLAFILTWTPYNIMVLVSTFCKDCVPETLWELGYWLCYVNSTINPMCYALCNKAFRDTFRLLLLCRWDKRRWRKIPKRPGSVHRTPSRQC
Kind of assay: Displacement of [3H]-NMS from muscarinic M1 receptor (unknown origin) expressed in CHO-K1 cell membranes assessed as inhibition constant by radioligand competition analysis. Also noted: species or system Cell membrane. A digest of the protocol: as §1

Assay [7] concerns the target Muscarinic acetylcholine receptors; M2 & M3 (Homo sapiens) (UniProt P20309+P08172). Put plainly: Selectivity for human muscarinic M2 receptor over muscarinic M3 receptor (unknown origin). Format: protein assay.
Assay [8] concerns the target Muscarinic acetylcholine receptor M2 and M4 (Homo sapiens) (UniProt P08173+P08172). Put plainly: Selectivity for human muscarinic M2 receptor over muscarinic M4 receptor (unknown origin). The class given is protein assay.
For assay [9], the target named is Muscarinic acetylcholine receptors; M1 & M2 (Homo sapiens) (UniProt P11229+P08172). Kind of assay: Selectivity for human muscarinic M2 receptor over muscarinic M1 receptor (unknown origin). The class given is protein assay.

pIC50, pKi: −log10 of the molar value. Calls of active or inactive are those of the source. No cut-off for these calls is given here.

Sequence of Muscarinic acetylcholine receptor M3 (P20309 whole entry): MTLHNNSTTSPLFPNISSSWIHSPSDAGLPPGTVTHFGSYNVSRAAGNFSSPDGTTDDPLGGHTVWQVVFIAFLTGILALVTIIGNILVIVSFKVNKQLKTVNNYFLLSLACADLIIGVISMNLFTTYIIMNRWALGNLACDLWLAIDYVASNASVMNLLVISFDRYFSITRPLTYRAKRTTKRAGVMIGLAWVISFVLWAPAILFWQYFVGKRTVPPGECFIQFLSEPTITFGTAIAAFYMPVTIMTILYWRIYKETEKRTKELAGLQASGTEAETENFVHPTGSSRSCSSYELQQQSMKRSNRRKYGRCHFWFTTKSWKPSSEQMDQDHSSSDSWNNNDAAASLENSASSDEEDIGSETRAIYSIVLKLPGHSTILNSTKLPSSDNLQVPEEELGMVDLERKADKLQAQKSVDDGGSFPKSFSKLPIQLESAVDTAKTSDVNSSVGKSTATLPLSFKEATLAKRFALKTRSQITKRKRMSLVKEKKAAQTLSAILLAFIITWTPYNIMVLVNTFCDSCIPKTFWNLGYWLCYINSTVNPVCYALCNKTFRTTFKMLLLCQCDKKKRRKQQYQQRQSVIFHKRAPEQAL
Sequence of Muscarinic acetylcholine receptors; M2 & M3 (Homo sapiens) (P20309 whole entry, looked up, one chain of several): as the sequence (P20309 whole entry) above

In the case of `CC1Cc2ccccc2N1CC(=O)N1CCCCC1` (stereo not given), the pIC50 in assay [1] was under 4.00. In addition, the pKi in [2], in assay [3] and in assay [5] was under 4.00 in each case. The outcome in [4] was Active.
For `CC1Cc2ccccc2N1CC(=O)N1CCCC1` (stereo not given), in [1], the negative logarithm of the IC50 (pIC50) was under 4.00. In addition, the negative-log Ki (pKi) in [6] is 4.00; in [2], 4.67; in assay [3], 4.13; in [5], 4.10. In assay [4], the result was Active.
Regarding `Cn1ccc(NC(=O)CCN2CCCc3ccccc32)n1`, the negative-log IC50 (pIC50) in assay [1] was 6.01. For the same compound, the pKi in [6] is 5.12; in assay [2], 5.48; in assay [3] it was 5.06; in assay [5], 4.59.
For the compound `O=C(CCN1CCCc2ccccc21)N1CCC1`, in assay [1], the pIC50 is 4.92. The pKi in [6] was 5.35; in [2], 5.77; in assay [3], 5.24; in assay [5], 4.94.
Regarding `O=C(CCN1CCCc2ccccc21)NCc1cccs1`, the pIC50 in assay [1] is 5.99. Moreover, the pKi in assay [6] was 6.19; in assay [2], 6.19; in assay [3], 5.67; in assay [5], 5.14.
With `O=C(CCN1CCCc2ccccc21)Nc1cccc2cccnc12`, the results for the Ratio in assay [7], in assay [8] and in assay [9] were over 250, 30 and 8, respectively. For the same compound, the pIC50 in [1] was 6.32. Also, the negative-log Ki (pKi) in assay [6] is 5.31; in assay [2] it was 6.21; in [3], 4.74; in assay [5], under 4.00. Also, in assay [4], the outcome was Active.
Take `O=C(CCN1CCCc2ccccc21)N1CCCC(CO)C1` (stereo not given): the pIC50 in assay [1] was 6.12. Further, the pKi in assay [6] is 5.84; in [2], 6.21; in assay [3] it was 5.76; in assay [5], 5.28.
`CC1CCc2ccccc2N1CC(=O)N1CCCCC1` (stereo not given): the negative-log IC50 (pIC50) in [1] is 5.13. Besides, the pKi is 4.55 in assay [6], 5.44 in [2], 5.05 in [3] and 4.28 in assay [5].
Consider `O=C(CN1CCc2ccc(F)cc21)N1CCCC1`, for which the pIC50 in assay [1] was 4.12. For the same compound, the pKi was under 4.00 in assay [6], 4.30 in assay [2], under 4.00 in [3] and 4.02 in [5].
Regarding `O=C(CN1CCCc2cnccc21)N1CCCCC1`, the negative-log IC50 (pIC50) in assay [1] was under 4.00. For the same compound, the pKi in [6] is under 4.00; in [2] it was 4.39; in assay [3], 4.23; in assay [5], 4.22.
